Source: PMC5829012 (Biochemistry, 2018)
“Also recorded” adds a separate entry of the source. Like-named read-outs stand apart in the source and are kept apart here.

Key:
[1] = target: T1, Aβ42-fibrinogen interaction (Homo sapiens, UniProt P05067); experiment: AlphaLISA of the Aβ42-fibrinogen interaction; type: binding; settings: triplicate
How it was run: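 Test compound (0.1–100 μM) incubated 30 min at RT with 10 nM biotinylated Aβ42 and 1 nM fibrinogen in 25 mM Tris-HCl pH 7.4, 150 mM NaCl, 0.05% Tween-20, 0.1% BSA. Anti-fibrinogen antibody, 20 μg/ml streptavidin donor and protein A acceptor beads added for 90 min at RT. Triplicate runs; IC50 from sigmoidal dose-response fit with 95% CI.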

Aβ aggregation = settings: cited from earlier work
[2] = target: T1, Aβ42-fibrinogen interaction; settings: positive control; cited from earlier work
AD mouse models = settings: cited from earlier work
[3] = system: fibrin clot formation from fibrinogen with or without Aβ42 oligomers; experiment: In vitro clotting; type: biochemical, human; settings: compound 20 μM; fibrinogen 1.5 μM; thrombin; 450 nm
How it was run: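 Purified human fibrinogen (1.5 μM) was preincubated with test compound (20 μM) or 0.4% DMSO vehicle, with or without Aβ42 oligomers (3 μM). Oligomers were made from HFIP-monomerized films: sonicated in DMSO, agitated overnight at 4°C, spun at 20,000 x g, and quantified by BCA. Clotting was started with thrombin (0.5 U/mL) and CaCl₂ (5 mM) in 20 mM HEPES pH 7.4, 137 mM NaCl at RT. A450 turbidity was followed over time, in triplicate.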

Aβ42 aggregation = Aβ42 aggregation (Homo sapiens, UniProt P05067); experiment: Aβ42 aggregation kinetics by ThT fluorescence; type: biochemical; settings: Aβ42 12.5 μM; compound 48 μM; 37°C, 26 hrs
Aβ42 aggregation, sequence (P05067 672-713 limits assumed): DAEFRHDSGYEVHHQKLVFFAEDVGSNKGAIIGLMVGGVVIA
How it was run: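 HFIP-monomerized Aβ42 was dissolved in DMSO by sonication, diluted in 20 mM HEPES pH 7.4/140 mM NaCl, spun 10 min at 4°C and kept on ice for ≤30 min. Wells were DMSO-matched; buffer ± compound served as controls. ThT was 33 μM final; plates shaken at 25 rpm, 37°C. Fluorescence (ex 440/em 480 nm) was read hourly. Triplicate.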

Aβ42 = settings: surface plasmon resonance; cited from earlier work
[4] = system: Aβ42-induced activation of the FXII-mediated contact system; experiment: Kallikrein activity assay; type: biochemical, human; settings: DXS 0.1 μg/ml
How it was run: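 Aβ42 oligomers (overnight 4°C in HEPES buffer, 1 μM final) ± test compound (40 μM) shaken 30 min at RT in 20 mM HEPES pH 7.4/140 mM NaCl. Human FXII and plasma prekallikrein added (10 nM each), then S-2302 (0.67 mM final). A405 read at RT; rate over 30 min as mU/min. DXS 0.1 µg/ml ± test compound as positive control; triplicate.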

[5] = read-out: AlphaLISA (IC50), known Aβ aggregation inhibitors (Table 1), 10 nM biotinylated Aβ42, 1 nM fibrinogen

T1 sequence (P05067 672-713 limits assumed): as above

Molecule: O=C1NC(=O)c2cc(Nc3ccccc3)c(Nc3ccccc3)cc21 [4,5-Dianilino Pthalimide (DAPH), 4,5-Dianilino Pthalimide]
- IC50 [1, 5]: 43.2 µM

Molecule: Oc1cccc(Nc2ccc(Nc3cccc(O)c3)nn2)c1 [RS-0406]
- IC50 [1, 5]: > 100 µM
- inhibition of Aβ aggregation and its toxicity (Aβ aggregation): strongly inhibit

Molecule: CN(C)CCN(Cc1ccccc1)C(=O)c1cc(-c2ccc(F)cc2)n2nc(C(C)(C)C)cc2n1 [RU-505]
- inhibition of the Aβ42-fibrinogen interaction [2]: known inhibitor of the Aβ42-fibrinogen interaction
- cognitive impairment (AD mouse models): lessened the severity
- cortical inflammation (AD mouse models): reduced
- vascular Aβ deposition (AD mouse models): reduced

Molecule: CN(C)c1cccc(Oc2cnc(Nc3cccc(O)c3)nc2)c1 [SEN1269]
- IC50 ([1]; RHS analogs of SEN1269 (Table 2), AlphaLISA): 17.8 µM
- IC50 [1, 5]: 17.8 µM
- turbidity of the normal fibrin clot formed in the absence of Aβ42 [3]: further decreased the turbidity
- Aβ42 aggregation (ThT fluorescence) (Aβ42 aggregation): effectively inhibited Aβ42 aggregation
- binding to Aβ42 (Aβ42): binds to Aβ42; also recorded: shown to bind Aβ42
- inhibition of Aβ aggregation / β-pleated sheet assembly and toxicity (Aβ aggregation): potent Aβ aggregation inhibitor; also recorded: block

Molecule: Dextran sulfate
- kallikrein activity (positive control) [4]: high kallikrein activity

Molecule: Tanshinone
- IC50 [1, 5]: > 100 µM
- inhibition of Aβ aggregation and its toxicity (Aβ aggregation): strongly inhibit
